High-throughput results (PubChem)
The list is not random: actives were taken first. Their share in the collection is about 2.3%.
STAT3 inh: IL-6 driven STAT3 reporter inhibitors, primary screen, U3A cells, luciferase, luminescence, MLSCN library; AID 862, 2007; hit rate 0.89% among 190,000; inhibition, % at 5.5 µM; IL-6 STAT3-luciferase reporter; host cell line lacks STAT1;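 active means inhibition above the mean inhibition across all screened compounds plus 3 SD, cut at about 44% in these data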;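 further: 0% = DMSO only wells and 100% = 100 µM nifuroxazide control wells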
STAT3 act: IL-6 driven STAT3 reporter potentiators, primary screen, U3A cells, luciferase, luminescence, MLSCN library; IL-6 STAT3-luciferase reporter; 100% = signal with IL-6 EC80 alone; activation (% of control), % at 5.6 µM; hit rate 0.91% among 190,000; AID 871, 2007;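 active means activation above the screen-wide mean of compound activation plus 3 SD, cut at about 130% in these data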;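 further: 0% = background luminescence of wells with medium and substrate only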
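Test system: Human STAT1-deficient U3A cells with stable STAT3-luciferase reporter | Also added: Interleukin-6, 33 ng/mL | Timing: Compound pre-incubation 1 h before IL-6, then 6 h stimulation at 37 °C | Technique: Luciferase reporter luminescence | Read-out: Percent of IL-6-only median luminescence | Benchmarks: IL-6-only wells as 100% reference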
STAT1 blocker: STAT1 signaling inhibitors, primary screen, cell-based, HTS, luciferase reporter; inhibition, % at 5.5 µM; hit rate 0.35% among 200,000; NIH 3T3 STAT1-luciferase reporter, IFN-gamma, luminescence;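 active means inhibition above a set limit, the mean inhibition across all tested compounds plus 3 SD, cut at about 34% in these data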;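 further: 0% = IFN-gamma with DMSO and 100% = IFN-gamma with 300 µM nifuroxazide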
PPC-1+TRAIL kill: compounds killing PPC-1 cancer cells with TRAIL present, primary screen, TRAIL potentiator project, ATPLite luminescence, uHTS | PPC-1 cells + TRAIL, ATPLite viability luminescence | cell killing (% activity), % at 4 µM or 5 µM | hit rate 0.41% among 220,000 | AID 1443, 2008;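 active means cell killing above 50% in the first pass at 4 µM, then a duplicate retest at 5 µM averaging 50% or more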;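 further: plate controls were cells with TRAIL plus DMSO for no effect and medium-only wells lacking cells for full effect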
TRAIL sens C8: viability loss with TRAIL in NB7+C8 cells, primary screen, TRAIL sensitizer project, cell-based, ATPlite luminescence. hit rate 1% among 360,000. inhibition (viability loss, TRAIL sensitization), % at 10 µM. AID 624354, 2012;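 active means compounds causing at least 50% loss of cell viability in the single-dose screen, relative to plate controls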
HSP90 inh: HSP90 inhibitors, primary screen, cell lysate, luminescence. Rabbit reticulocyte lysate, luciferase refolding luminescence, 3 h. hit rate 0.91% among 290,000. Heat shock protein HSP 90 (rabbit reticulocyte lysate; luciferase refolding). inhibition, % at 5.6 µM;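 active means inhibition above the screen-wide mean plus 3 SD, computed separately per campaign, cut at about 16% in these data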;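 further: 0% = DMSO wells and 100% = 60 µM geldanamycin wells; inhibitors lower the luminescence because luciferase stays unfolded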
An asterisk follows results filed as active; nt = no result given.

SMILES	STAT3 inh	STAT3 act	STAT1 blocker	PPC-1+TRAIL kill	TRAIL sens C8	HSP90 inh
C=C1C(=O)C=C2CN(C(=O)c3ccccc3)[C@@](Cc3ccc(F)cc3)(C(=O)OC)[C@@H]12	-16.0	111.0	14.4	13.4	72.5*	17.9*
O=C(CC[C@H]1O[C@@H](n2cnc3c(NC(=O)c4ccccc4)ncnc32)[C@H](O)[C@@H]1O)NCC1CCCO1 (stereo not given in full)	nt	nt	nt	nt	10.0	nt
CCn1cc(/C=C/C(=O)c2ccc(O)cc2)c(C)n1	0.5	103.6	-20.2	37.0	63.7*	-5.0
CCOc1cccc(C(=O)Nc2ccc3[nH]ncc3c2)c1	nt	nt	nt	nt	61.7*	5.5
CCCc1cc(=O)[nH]c(SCC(=O)c2c(N)n(C3CC3)c(=O)[nH]c2=O)n1	nt	nt	nt	nt	85.2*	nt
Cc1cccn2c(=O)c3cc(C(=O)NCCc4ccccc4)c(=N)n(Cc4ccco4)c3nc12	nt	nt	nt	nt	60.1*	-2.0
N/C(=N\OC(=O)C12CC3CC(CC(C3)C1)C2)c1cccnc1	2.5	102.0	-12.1	5.1	9.2	-2.3
CN1OC[C@@H]2CN[C@H](c3ccc(-c4cc5ccccc5o4)cc3)C[C@@H]21	nt	nt	nt	nt	86.4*	nt
Cn1c(=O)c2c(nc(CN3CCN(C(=O)c4ccco4)CC3)n2CCc2ccccc2)n(C)c1=O	4.5	99.1	1.6	3.1	-0.9	1.5
CC1CCC(NS(=O)(=O)c2cccc3nsnc23)CC1 (stereo not given)	nt	nt	nt	nt	8.3	1.0
c1ccc(-c2cc(-c3cc(-c4ccccc4)on3)no2)cc1	nt	nt	nt	nt	14.1	nt
Cc1cc(NC(=O)c2cncc(Br)c2)ccc1NC(=O)c1cc2ccccc2o1	nt	nt	nt	nt	59.8*	3.4
COc1ccc(-c2cc3ccccc3cn2)cc1	nt	nt	nt	nt	55.5*	nt
Cc1ccc(C(=O)c2no[n+]([O-])c2C(=O)c2ccc(C)cc2)cc1	-6.4	109.0	-4.2	10.1	93.2*	2.3
Cc1nc(-c2ccc(O)c(O)c2)cs1	9.8	96.6	6.6	-2.7	11.3	-3.0
NS(=O)(=O)c1ccc(NC(=O)COC(=O)CN2C(=O)C3CC=CCC3C2=O)cc1 (stereo not given)	nt	nt	nt	nt	-4.7	nt
O=C(Cc1ccccc1)Nc1nnc(SCC(=O)NC2CCCC2)s1	4.4	100.3	-1.9	15.5	-3.4	-1.0
CC(C)c1ccc(C(=O)NCCCNC(=O)c2cnccn2)cc1	nt	nt	nt	nt	18.6	2.5
CCc1cccc(C)c1N(C(=O)Cn1c(=O)[nH]c2ccccc21)C(C)COC (stereo not given)	11.9	95.4	-0.1	14.2	-1.9	3.8
O=C(COC(=O)c1cccc(N2C(=O)C3CC=CCC3C2=O)c1)c1ccccc1 (stereo not given)	nt	nt	nt	nt	7.7	-3.0
CN(C)C(=O)c1ccc(N=Nc2c(O)c3ccccc3[nH]c2=O)cc1	nt	nt	nt	nt	76.2*	nt
O=C1c2ccccc2-c2nc3ccccc3cc21	nt	nt	nt	nt	47.6	-0.3
CCC(Oc1ccccc1)C(=O)Nc1ccsc1C(=O)OC (stereo not given)	4.6	98.0	6.9	7.8	2.9	-0.1
CCOC(=O)/C(=C\c1cccnc1)C(=O)c1cc(C(C)=O)c(Nc2ccccc2)s1	-27.7	129.5	-4.0	12.0	94.3*	2.1
O=C(NC(=S)Nc1ccccn1)c1ccc(-c2ccccc2)cc1	nt	nt	nt	nt	78.0*	8.2
SMILES	STAT3 inh	STAT3 act	STAT1 blocker	PPC-1+TRAIL kill	TRAIL sens C8	HSP90 inh
O=C(Cn1ncc(Cl)c(Cl)c1=O)c1ccc(Cl)cc1	1.7	100.8	12.7	9.6	95.3*	1.0
O=C(CCN1C(=O)c2ccccc2C1=O)NCc1ccco1	-0.3	97.8	-4.7	9.2	2.0	4.4
O=[N+]([O-])c1ccc(Cl)c(S(=O)(=O)Nc2cccc(-c3ccc(N4CCOCC4)nn3)c2)c1	nt	nt	nt	nt	58.2*	nt
Cc1cc(C(=O)CN2C(=O)c3ccccc3C2=O)c(C)n1Cc1cccs1	19.2	86.2	-66.5	4.7	46.4	1.6
Nc1ccc(SCc2nc3cccc4c3n2CCC4)cc1	nt	nt	nt	-0.6	-6.5	-2.3
c1ccc(Cc2nn3c(COc4ccccc4)nnc3s2)cc1	-34.4	134.5*	-9.2	-11.2	-22.3	-2.0
COc1ccc(CCNC(=O)/C=C/c2ccc(OC)c(S(=O)(=O)N3CCOCC3)c2)cc1	nt	nt	nt	-24.3	3.7	0.7
CC1CCN(C(=O)CCCN2C(=O)c3cccnc3Oc3ccc(Cl)cc32)CC1	nt	nt	nt	nt	-2.5	-1.7
COc1cc(CNC(C)(C)CO)cc(Br)c1OCc1ccc(Cl)cc1Cl	5.7	98.3	-7.1	-16.6	25.4	-0.5
CC(C)C[C@@H](CN1CCCC1CN1C(=S)NC[C@@H]1Cc1ccc(O)cc1)N1C[C@H](Cc2ccc(O)cc2)N(CC2CCCCCC2)C1=S (stereo not given in full)	nt	nt	nt	nt	53.2*	nt
CCn1cnc2c(Nc3cc(F)cc(F)c3)nc(C#N)nc21	nt	nt	nt	nt	16.5	nt
COC(=O)C(Sc1nc(C)cc(C)c1C#N)c1ccccc1 (stereo not given)	17.1	93.9	1.1	-2.7	-20.3	-1.0
CC(=NCc1ccncc1)C1=C(O)c2ccccc2C1=O	12.6	94.9	-5.2	50.5*	nt	6.0
COc1ccc2cc(-c3cccnc3)ncc2c1	nt	nt	nt	nt	32.4	nt
Nc1nc(-c2ccccc2)nc2sc3c(c12)CCCC3	-8.9	105.1	-102.2	54.7*	76.2*	-2.9
Cc1ccc(C(=O)NCCn2cc(SCC(=O)Nc3nnc(C)s3)c3ccccc32)cc1	2.0	106.0	-15.3	3.6	15.7	50.0*
C=CCOn1c(C)c(C(C)=O)c2c3no[n+]([O-])c3ccc21	15.4	90.6	8.1	11.7	59.8*	4.2
CCC(C(=O)O/N=C(\N)c1ccc(C)cc1)c1ccccc1 (stereo not given)	9.0	97.2	-9.4	4.3	72.1*	-1.2
Oc1cccc(/C=N/NC(=S)Nc2cccnc2)c1O	12.4	89.5	10.2	27.1	55.5*	1.5
Cc1ccc(/C(O)=C2\C(=O)C(=O)N(C)C2c2ccccc2[N+](=O)[O-])cc1 (stereo not given)	nt	nt	nt	nt	3.3	0.0
Cc1cc(C)n(-c2nc3ccccc3c(=O)n2OCc2ccc(F)cc2)n1	-31.1	135.2*	9.7	16.3	3.4	-1.6
COc1cc2c(cc1NC(=O)c1cccc([N+](=O)[O-])c1)oc1ccccc12	21.4	88.1	-15.1	18.2	49.6*	-2.6
O=C(/C=C/c1ccc(O)c(O)c1)NC(=O)c1ccccc1O	nt	nt	nt	nt	42.0	-0.9
N/C(=N\OC(=O)C12CC3CC(CC(C3)C1)C2)c1ccccc1	-9.4	118.3	-0.9	19.4	59.8*	3.1
Cc1ccc(C2=NS(=O)(=O)N(C)C(C(=O)NCc3cccs3)=C2)cc1	nt	nt	nt	nt	55.8*	-1.3
Cc1csc(C(C#N)C(=O)c2cc3ccccc3o2)n1 (stereo not given)	30.7	76.6	-18.9	34.0	59.4*	8.1
